23 molecules from article PMC11362829 (RSC Advances, 2024) can be followed below.

≈ marks a conversion by molar mass, not a printed value. A value given as a limit tells only on which side of the number the result lay.

For data set [1], the target named is T1, recombinant E. coli DXR enzyme (EcDXR) (Escherichia coli, UniProt P45568).
T1 sequence (P45568 1-398): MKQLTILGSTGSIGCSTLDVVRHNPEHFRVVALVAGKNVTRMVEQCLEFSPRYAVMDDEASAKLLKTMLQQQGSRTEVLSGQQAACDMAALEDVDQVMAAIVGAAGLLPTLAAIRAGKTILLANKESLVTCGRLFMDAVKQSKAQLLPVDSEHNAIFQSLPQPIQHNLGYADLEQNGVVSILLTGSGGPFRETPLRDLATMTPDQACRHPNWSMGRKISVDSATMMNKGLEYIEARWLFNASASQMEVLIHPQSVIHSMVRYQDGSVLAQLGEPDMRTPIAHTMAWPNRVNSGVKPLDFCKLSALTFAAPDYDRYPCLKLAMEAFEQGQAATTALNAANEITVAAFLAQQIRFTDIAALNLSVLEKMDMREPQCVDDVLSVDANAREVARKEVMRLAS
Put plainly: DXR enzyme inhibition assay. The format is biochemical. The conditions noted are these: for inhibition at 100 µM: read-out: % Inhibition at 100 μM, in vitro EcDXR inhibition, 100 μM; for inhibition at 50 µM: read-out: % Inhibition at 50 μM, EcDXR, 50 μM. The essentials: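 Recombinant E. coli DXR, assayed with a commercial kit following the vendor protocol. Test compound from a DMSO stock; final DMSO ~0.2% v/v or lower. Enzyme and compound pre-incubated with shaking for 10 minutes, then DXP added to start the reaction. NADPH consumption read kinetically at 340 nm. Inhibition taken at a single level or across five levels for IC50. IC50 from one representative experiment run in duplicate.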

The test system of data set [2] is M. tuberculosis H37Rv mc^2 6206. Put plainly: Screening against M. tuberculosis and MIC by Alamar Blue assay. The class given is cell-based. The conditions noted are these: for MIC: Mycobacterium tuberculosis, H37RV, read-out: MIC against M. tuberculosis.
Data set [3] is described as follows: Dilution of DMSO stock with the aqueous assay buffer. The conditions noted are these: dilution for the 50 μM enzyme assay. The class given is physicochemical.
A further data set deals with E. coli. The data set is described as follows: Screening against ESKAPE pathogens: E. coli. The format is cell-based. An outline of the steps: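 E. coli grown in LB at 37 °C with shaking at 200 rpm to turbidity, then diluted to OD600 0.02. Test compound freshly dissolved in DMSO and added at one of two single levels. Growth judged visually after 24 h at 37 °C against DMSO-treated controls.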

Consider `O=C(O)c1cccc(O)c1O` [Compound F2, 2,3-Dihydroxy benzoic acid], for which, in data set [1], the inhibition at 100 µM is 93.3%.

As for `O=C(NC(c1cccc2ccccc12)P(=O)(O)O)c1ccccc1O` (stereo not drawn) [Compound 20d, ((2-Hydroxybenzamido)(naphthalen-1-yl)methyl)phosphonic acid], in data set [1], the IC50 was found to be 32.9 µM and the inhibition at 50 µM came out at 81.3%. Further, the “folds less potent than 22d” value in data set [1] (EcDXR IC50 compared to 22d) is roughly 8 fold. Besides, the “Effect on M. tuberculosis growth” value in data set [2] (500 μM) is given as “inhibited M. tuberculosis growth”. Further, in data set [2], the minimum inhibitory concentration (MIC) is greater than 250 µM.

For `O=C(NC(c1ccc(Cl)c(Cl)c1)P(=O)(O)O)c1ccccc1O` (stereo not drawn) [Compound 20e, ((3,4-Dichlorophenyl)(2-hydroxybenzamido)methyl)phosphonic acid], the “Effect on M. tuberculosis growth” value in data set [2] (500 μM) was “inhibited M. tuberculosis growth”. Besides, the MIC in data set [2] is greater than 250 µM. For the same molecule, the “Behaviour during dilution with the aqueous buffer” value (“Behaviour during dilution” below) in data set [3] is recorded as “precipitated during dilution”.

Take `O=C(NCP(=O)(O)O)c1cccc(O)c1O` [Compound 21b, ((2,3-Dihydroxybenzamido)methyl)phosphonic acid]: the inhibition at 50 µM in data set [1] stood at 68.4%.

With `CC(NC(=O)c1ccc2ccccc2c1O)P(=O)(O)O` (stereo not drawn) [Compound 22c, (1-(1-Hydroxy-2-naphthamido)ethyl)phosphonic acid], the inhibition at 50 µM in data set [1] was 84.2%.

In the case of `O=C(O)c1ccccc1O` [Compound F12, Salicylic acid], in data set [1], the inhibition at 100 µM came out at 87.4%.

In the case of `O=C(NC(c1cccc2ccccc12)P(=O)(O)O)c1ccc2ccccc2c1O` (stereo not drawn) [Compound 22d, ((1-Hydroxy-2-naphthamido)(naphthalen-1-yl)methyl)phosphonic acid], in data set [1], the IC50 was determined as 4.44 µM and the inhibition at 50 µM turned out to be 73.7%. Moreover, in data set [1] (EcDXR IC50 compared to 22a), the “fold improvement in IC50 value compared to 22a” value is roughly 4 fold. The “Effect on M. tuberculosis growth” value in data set [2] (500 μM) is on record as “inhibited M. tuberculosis growth”. In addition, the MIC in data set [2] was 125 µM (≈ 50.9 µg/mL). Besides, the “Activity against E. coli” value with E. coli was “inactive against E. coli”.

Take `O=C(NC(c1cccc2ccccc12)P(=O)(O)O)c1cccc(O)c1O` (stereo not drawn) [Compound 21d, ((2,3-Dihydroxybenzamido)(naphthalen-1-yl)methyl)phosphonic acid]: the inhibition at 50 µM in data set [1] turned out to be 78.5%.

For the molecule `O=C(NCCCc1ccccc1)c1ccc2ccccc2c1O` [Compound 25c, 1-Hydroxy-N-(3-phenylpropyl)-2-naphthamide], the inhibition at 50 µM in data set [1] is 31.3%.

As for `O=C(O)c1ccc2ccccc2c1O` [Compound F7, 1-Hydroxy-2-naphthoic acid], the inhibition at 100 µM in data set [1] came out at 100%.

With `O=C(NC(c1ccccc1)P(=O)(O)O)c1coc2ccccc2c1=O` (stereo not drawn) [Compound 23a, ((4-Oxo-4H-chromene-3-carboxamido)(phenyl)methyl)phosphonic acid], in data set [1], the IC50 worked out at 6.09 µM and the inhibition at 50 µM is 79.8%. Besides, the “Effect on M. tuberculosis growth” value in data set [2] (200 μM) is on record as “none of the tested compounds affected M. tuberculosis growth”.

For `O=CN(O)CCCP(=O)(O)O` [FSM, Fosmidomycin, reference compound], the inhibition at 100 µM in data set [1] was determined as 100%.

As to `O=C(NCCc1ccccc1)c1ccc2ccccc2c1O` [Compound 25b, 1-Hydroxy-N-phenethyl-2-naphthamide], in data set [1], the inhibition at 50 µM was found to be 4.69%.

As to `O=C(NC(c1ccccc1)P(=O)(O)O)c1ccc2ccccc2c1O` (stereo not drawn) [Compound 22a, ((1-Hydroxy-2-naphthamido)(phenyl)methyl)phosphonic acid], in data set [1], the IC50 came out at 16.9 µM and the inhibition at 50 µM worked out at 70.9%. For the same molecule, in data set [1] (EcDXR IC50 compared to 22b), the “folds lower potency than 22b” value is on record as roughly 57 fold. For the same molecule, the “Effect on M. tuberculosis growth” value in data set [2] (200 μM) is given as “none of the tested compounds affected M. tuberculosis growth”.

On to `CC(NC(=O)c1cccc(O)c1O)P(=O)(O)O` (stereo not drawn) [Compound 21c, (1-(2,3-Dihydroxybenzamido)ethyl)phosphonic acid], for which the inhibition at 50 µM in data set [1] stood at 60.1%.

For the molecule `O=C(NCP(=O)(O)O)c1ccc2ccccc2c1O` [Compound 22b, ((1-Hydroxy-2-naphthamido)methyl)phosphonic acid], in data set [1], the concentration for half-maximal inhibition (IC50) was determined as 0.29 µM and the inhibition at 50 µM stood at 76.3%. Besides, in data set [2] (500 μM), the “Effect on M. tuberculosis growth” value was “inhibited M. tuberculosis growth”. Further, in data set [2], the MIC was greater than 250 µM. In addition, in the data set with E. coli, the “Activity against E. coli” value was “inactive against E. coli”.

For `O=Cc1cccc(O)c1O` [Compound F9, 2,3-dihydroxy benzaldehyde], the inhibition at 100 µM in data set [1] is 86.5%.

For the molecule `O=C(NC(c1ccccc1)P(=O)(O)O)c1cccc(O)c1O` (stereo not drawn) [Compound 21a, ((2,3-Dihydroxybenzamido)(phenyl)methyl)phosphonic acid], in data set [1], the inhibition at 50 µM is 66.5%. Further, in data set [2] (200 μM), the “Effect on M. tuberculosis growth” value is recorded as “none of the tested compounds affected M. tuberculosis growth”.

Take `CC(NC(=O)c1ccccc1O)P(=O)(O)O` (stereo not drawn) [Compound 20c, (1-(2-Hydroxybenzamido)ethyl)phosphonic acid]: the “Behaviour during dilution” value in data set [3] was “precipitated during dilution”.

Consider `O=C(NCP(=O)(O)O)c1ccccc1O` [Compound 20b, ((2-hydroxybenzamido)methyl)phosphonic acid], for which, in data set [3], the “Behaviour during dilution” value was “precipitated during dilution”.

Turning to `O=C(NCc1ccccc1)c1ccc2ccccc2c1O` [Compound 25a, N-Benzyl-1-hydroxy-2-naphthamide], in data set [1] (EcDXR, 50 μM), the “% Inhibition at 50 μM” value is on record as 30.4%. Besides, the inhibition at 50 µM in data set [1] was 30%.

As to `O=C(NC(c1ccccc1)P(=O)(O)O)c1ccccc1O` (stereo not drawn) [Compound 20a, ((2-Hydroxybenzamido)(phenyl)methyl)phosphonic acid], in data set [1], the IC50 turned out to be 33.2 µM and the inhibition at 50 µM came out at 94.6%. Besides, the “fold less potency than its counterpart 22a” value in data set [1] (EcDXR IC50 compared to 22a) is on record as roughly 2 fold. The “Effect on M. tuberculosis growth” value in data set [2] (200 μM) was “none of the tested compounds affected M. tuberculosis growth”.

For `O=C(O)c1coc2ccccc2c1=O` [Compound F10, Chromone-3-carboxylic acid], the inhibition at 100 µM in data set [1] was determined as 100%.
